The source made the active and inactive calls. The rule behind the calls is not given here.
Species on record: Rattus norvegicus
Assay: Inhibition of v-ATPase activity in rat brain synaptic vesicles
Assay type: tissue-based

| Activity | SMILES |
| --- | --- |
| inactive | NC(=O)CC(NC(=O)C(N)Cc1c[nH]c2ccccc12)C(=O)NC(CCC(=O)O)C(=O)NC(Cc1ccccc1)C(=O)O (racemic) |
| inactive | CCC(C)C(NC(=O)C(N)CCC(N)=O)C(=O)NC(CCC(=O)O)C(=O)NC(Cc1c[nH]c2ccccc12)C(=O)O (racemic) |

System: not listed separately
Assay: Inhibition of [3H]glutamate uptake at VGLUT in rat brain synaptic vesicles
Assay type: tissue-based
Summary of the method: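 Rat brain synaptic vesicles (approx. 0.1 mg protein) were incubated with ³H-L-glutamate (0.25 mM) and inhibitor over 0.01-5 mM, and the assay was started by adding substrate. IC50 values were taken from non-linear regression of sigmoidal dose-response curves and converted to Ki with the Cheng-Prusoff relationship, as mean ± s.e.m. (n = 3).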

| IC50 [µM] | Ki [µM] | SMILES |
| --- | --- | --- |
| 864 | 828 | CC[C@H](C)[C@H](NC(=O)[C@H](N)CCC(N)=O)C(=O)N[C@H](CCC(=O)O)C(=O)N[C@@H](Cc1c[nH]c2ccccc12)C(=O)O |

System: VGLUT (Rattus norvegicus)
Assay: Inhibition of [3H]glutamate uptake at VGLUT in rat brain synaptic vesicles relative to control; values are per cent of control
Parameters: concentration or dose not given beside the values

| SMILES | level, % of control [%] |
| --- | --- |
| NC(=O)C[C@H](NC(=O)[C@H](N)Cc1c[nH]c2ccccc12)C(=O)N[C@H](CCC(=O)O)C(=O)N[C@H](Cc1ccccc1)C(=O)O | 41 |
| NC(=O)CC(NC(=O)C(N)Cc1c[nH]c2ccccc12)C(=O)NC(CCC(=O)O)C(=O)NC(Cc1ccccc1)C(=O)O (racemic) | 13 |
| CC[C@H](C)[C@H](NC(=O)[C@@H](N)CCC(N)=O)C(=O)N[C@H](CCC(=O)O)C(=O)N[C@@H](Cc1c[nH]c2ccccc12)C(=O)O | 82 |
| CC[C@H](C)[C@@H](NC(=O)[C@@H](N)CCC(N)=O)C(=O)N[C@@H](CCC(=O)O)C(=O)N[C@H](Cc1c[nH]c2ccccc12)C(=O)O | 28 |
| CC[C@H](C)[C@@H](NC(=O)[C@H](N)CCC(N)=O)C(=O)N[C@@H](CCC(=O)O)C(=O)N[C@H](Cc1c[nH]c2ccccc12)C(=O)O | 35 |
| NC(=O)CCC(N)C(=O)NC(Cc1c[nH]c2ccccc12)C(=O)NC(CCC(=O)O)C(=O)NC(Cc1c[nH]c2ccccc12)C(=O)O (racemic) | 66 |
| CCC(C)C(NC(=O)C(N)CCC(N)=O)C(=O)NC(CCC(=O)O)C(=O)NC(Cc1c[nH]c2ccccc12)C(=O)O (racemic) | 38 |
| CC[C@H](C)[C@@H](NC(=O)[C@@H](N)CCC(N)=O)C(=O)N[C@@H](CCC(=O)O)C(=O)N[C@@H](Cc1c[nH]c2ccccc12)C(=O)O | 69 |
| CC[C@H](C)[C@@H](NC(=O)[C@H](N)CCC(N)=O)C(=O)N[C@H](CCC(=O)O)C(=O)N[C@H](Cc1c[nH]c2ccccc12)C(=O)O | 63 |
| CC[C@H](C)[C@@H](NC(=O)[C@@H](N)CCC(N)=O)C(=O)N[C@H](CCC(=O)O)C(=O)N[C@H](Cc1c[nH]c2ccccc12)C(=O)O | 60 |
